Screens from PubChem BioAssay.
F508del corr: F508del CFTR correction, initial screen, CFBE line, single point. CFBE cells, YFP halide quenching; stimulated with forskolin plus potentiator P3; % fluorescence drop versus neutral controls. activity (quench increase), % at 7.58 µM. 350,000 compounds, 0.36% hits. AID 720511, 2013;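 active = mean added fluorescence quench of at least 8% versus neutral control, with both replicates also reaching 8%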;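 note: cells transiently co-express mutant CFTR-F508del with the halide-sensitive YFP; corrector assay measuring rescue of mutant channel to the surface after 24 h compound exposure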
MC4R antag cAMP: MC4R antagonists of cAMP signaling, primary screen, cell-based, TR-FRET, antagonist arm of biased-ligand search | Melanocortin receptor 4 (Homo sapiens), P32245 | MC4R-expressing cells, MTII-stimulated cAMP, LANCE TR-FRET | inhibition, % at 6.5 µM | 360,000 compounds, 0.48% hits | AID 540295, 2011;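 active = inhibition above its plate's cutoff, the mean of tested wells on that plate plus 3 SD, cut at about 29% in these data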
Target sequence (P32245 whole entry, looked up): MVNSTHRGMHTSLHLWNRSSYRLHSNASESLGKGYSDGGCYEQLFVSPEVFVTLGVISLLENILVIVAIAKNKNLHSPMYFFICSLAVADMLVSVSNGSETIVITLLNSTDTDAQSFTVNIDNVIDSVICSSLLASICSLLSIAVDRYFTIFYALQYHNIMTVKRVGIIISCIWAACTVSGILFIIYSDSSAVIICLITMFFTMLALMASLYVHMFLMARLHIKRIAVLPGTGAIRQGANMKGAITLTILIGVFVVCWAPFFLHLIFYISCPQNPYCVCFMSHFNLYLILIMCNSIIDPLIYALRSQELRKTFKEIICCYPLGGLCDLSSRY
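Test system: U2OS cells stably expressing human melanocortin 4 receptor (MC4R); also added: Melanotan II challenge; compound: 6.5 µM single dose; timing: 30-min compound preincubation, 1-h Melanotan II challenge, 1-h detection, room temperature; signal: Eu-cAMP/anti-cAMP TR-FRET, emission 671 nm; repeats: one well per compound, no replicates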
SMARCA2 act: SMARCA2 (BRM) function activators, primary screen, cell-based, luminescence, high throughput. MG213 cells, MMTV-luciferase reporter, dexamethasone, overnight. activation, % at 9.1 µM. 370,000 compounds, 1% hits; in the data active = activation above about 7.8%
MC4R ag barr: MC4R agonists recruiting beta-arrestin, primary screen, cell-based, luminescence, agonist arm of biased-ligand search; Melanocortin receptor 4 (Homo sapiens), P32245; U2OS MC4R beta-arrestin complementation; percent of melanotan II response, DMSO zero; activation, % at 8.9 µM; 360,000 compounds, 0.98% hits; AID 540308, 2011;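 active = activation above a per-plate cutoff, the mean activation of sample wells on that plate plus 3 SD, cut at about 8% in these data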
MC4R barr conf: MC4R beta-arrestin agonists, retest, confirmation, cell-based, luminescence, U2OS; 2,400 compounds, 31% hits; U2OS MC4R beta-arrestin recruitment; scaled DMSO 0%, Melanotan II 100%; activation, % at 8.9 µM; AID 602192, 2012; shares compounds with MC4R ag barr;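 active = mean activation across replicates above the hit cutoff set in the earlier primary screen, cut at about 8% in these data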
MOR-DOR barr ag: agonists of MOR-DOR heterodimerization, counter-screen for MC4R biased agonist project, cell-based, luminescence; activation, % at 9.2 µM; shares compounds with MC4R ag barr; 2,400 compounds, 5.8% hits; U2OS PathHunter beta-arrestin, beta-gal luminescence; percent of deltorphin B response, DMSO zero;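 active = mean activation across replicates exceeds the hit threshold derived in the earlier primary screen, cut at about 18% in these data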
Large screens that a line does not name were inactive (follow-up assays come after a bar, where shown); ! = a repeat was not active. Most compounds without a hit are left out; they make up all but 2.1% or so of the library.

CC1(Oc2ccc(Cl)cc2)CCN(Cc2ccc(-c3ccccn3)cc2)C1 (configuration not stated)	MC4R ag barr 12.9 | MC4R barr conf inactive | MOR-DOR barr ag inactive
O=Nc1c(O)n(Cc2cccc(C(F)(F)F)c2)c2ccccc12	MC4R ag barr 11 (no result: F508del corr) | MC4R barr conf inactive | MOR-DOR barr ag inactive
Clc1ccc(-n2ncc3c(NCc4ccc5c(c4)OCO5)ncnc32)cc1	MC4R ag barr 10 (no result: F508del corr) | MC4R barr conf inactive | MOR-DOR barr ag inactive
O=C(CSc1nnnn1-c1ccccc1)Nc1nsc(-c2ccc(Cl)cc2)n1	MC4R ag barr 16.2 (no result: F508del corr) | MC4R barr conf inactive | MOR-DOR barr ag inactive
O=c1c2ccccc2oc2cc(Br)ccc12	none
COC(=O)c1c(NC(=O)c2ccc([N+](=O)[O-])o2)sc2c1CCN(C(C)C)C2	none
S=c1[nH]nc(C2(c3ccccc3)CCCC2)o1	none
COc1ccc(-c2cc3c(c(-c4ccc(Oc5ccccc5)cc4)n2)[Si](C(C)C)(C(C)C)OC3)cn1	none (no result: MC4R antag cAMP, SMARCA2 act, MC4R ag barr)
CC(=O)c1cccc(NS(=O)(=O)c2ccc(N/C=C\C(=O)c3ccc(C)cc3)cc2)c1	MC4R ag barr 30.3 (no result: F508del corr) | MC4R barr conf inactive | MOR-DOR barr ag inactive
CCc1cc2cc(C(=O)Nc3ccc(F)cc3)sc2s1	none (no result: F508del corr)
CCCNc1c(NS(=O)(=O)c2ccc3c(c2)CCCC3)c(=O)oc2ccccc12	MC4R ag barr 14 (no result: F508del corr, SMARCA2 act) | MC4R barr conf inactive | MOR-DOR barr ag inactive
COc1ccc2c(c1)CCc1c(C(=O)NCCc3ccc(OC)c(OC)c3)noc1-2	MC4R ag barr 20.3 (no result: F508del corr) | MC4R barr conf inactive | MOR-DOR barr ag inactive
CC(=O)c1nn(-c2cccc(C)c2)cc1C(=O)c1cccc(Br)c1	MC4R ag barr 12.3 | MC4R barr conf inactive | MOR-DOR barr ag inactive
COC(=O)c1ccccc1NC(=O)Nc1cc(C(C)(C)C)on1	none
CCn1c(SCC(=O)c2ccc(O)c(O)c2)nnc1-c1ccc(C)cc1	none (no result: F508del corr)
COc1ccc(Cc2c(-c3ccccc3)nc3ccc(Cl)cn23)c(C)c1	none (no result: MC4R antag cAMP, MC4R ag barr)
CSc1ccc2c(c1)C(N1CCN(C)CC1)Cc1ccccc1S2 (configuration not stated)	MC4R ag barr 11.3! | MC4R barr conf inactive | MOR-DOR barr ag inactive
CCC(Oc1cc(Cl)ccc1Cl)C(=O)NN1C(=O)C2C3CCC(C3=C(C)C)C2C1=O (configuration not stated)	MC4R ag barr 9.9 (no result: F508del corr) | MC4R barr conf inactive | MOR-DOR barr ag inactive
COc1ccc2nc(NC(=O)CSc3nc4cccnc4n3C)sc2c1	MC4R ag barr 16.9 (no result: F508del corr) | MC4R barr conf 36.6 | MOR-DOR barr ag inactive
C[C@@H](O)C#Cc1cnc2c(c1)C(=O)N([C@@H](C)CO)C[C@H](C)[C@@H](CN(C)C(=O)c1ccncc1)O2	none (no result: MC4R antag cAMP, SMARCA2 act, MC4R ag barr)
COc1ccc2c(c1)CCc1c(C(=O)Nc3ccn(Cc4ccc(C)cc4)n3)noc1-2	MC4R ag barr 30.1 | MC4R barr conf 36.9 | MOR-DOR barr ag inactive
O=C(Nc1cccc(N2C(=O)C=CC2=O)c1)c1cccs1	none
COc1ccccc1-c1nnc2n1N=C(c1ccc3c(c1)OCO3)CS2	none (no result: F508del corr, MC4R antag cAMP, MC4R ag barr)
CN(C)CCCN(C(=O)c1cc2cc([N+](=O)[O-])ccc2s1)c1nc2cc3c(cc2s1)OCCO3	MC4R ag barr 35.3 | MC4R barr conf 24.8 | MOR-DOR barr ag inactive
Cc1ccc(-c2nnc(SCC(=O)Nc3ccc(-c4nc5ccc(C)cc5s4)cc3)n2Cc2ccco2)cc1	none (no result: F508del corr, MC4R antag cAMP, MC4R ag barr)
CCCNC(=O)c1ccc(-c2nc3ccccc3s2)s1	MC4R ag barr 11.2 (no result: F508del corr) | MC4R barr conf inactive | MOR-DOR barr ag inactive
COc1ccc(NC(=O)Nc2ccc3c(c2)CC(=O)N([C@H](C)CO)C[C@@H](C)[C@H](CN(C)CC2CCCCC2)O3)cc1	none (no result: MC4R antag cAMP, SMARCA2 act, MC4R ag barr)
C[C@@H]1CN([C@@H](C)CO)S(=O)(=O)c2ccc(C#Cc3ccccn3)cc2O[C@@H]1CN(C)C(=O)C1CC1	none (no result: MC4R antag cAMP, SMARCA2 act, MC4R ag barr)
CCOc1ccc2nc(NC(=O)c3cccc(-c4cc5ccccc5oc4=O)c3)sc2c1	MC4R ag barr 23.9 (no result: F508del corr) | MC4R barr conf 13.3 | MOR-DOR barr ag inactive
O=C(C[C@H]1C[C@H]2c3cc(NC(=O)Nc4ccccc4F)ccc3O[C@H]2[C@@H](CO)O1)NCC1CC1	none (no result: MC4R antag cAMP, SMARCA2 act, MC4R ag barr)
N#Cc1c(C(F)(F)F)cc(-c2cccs2)nc1SCc1ccc(Cl)nc1	MC4R ag barr 16 (no result: F508del corr) | MC4R barr conf inactive | MOR-DOR barr ag inactive
COc1cccc2sc(Nc3nnc(-c4ccc(F)cc4)o3)nc12	none
Cc1ccc(OCc2ccc(C(=O)Nc3nccs3)o2)cc1	MC4R ag barr 15 (no result: F508del corr) | MC4R barr conf inactive | MOR-DOR barr ag inactive
Cc1c(C)c2c(OCC(=O)N3CCC[C@H]3C(=O)O)cc3c(c2oc1=O)CCC(C)(C)O3	none
Cn1cnc([N+](=O)[O-])c1Cl	none
CC(NS(=O)(=O)c1cccc(Cl)c1)C(=O)Nc1ccc(-c2nc3ccccc3s2)cc1 (configuration not stated)	MC4R ag barr 16.2 (no result: F508del corr) | MC4R barr conf 9.9 | MOR-DOR barr ag inactive
Cc1noc(C)c1NC(=O)N(C)C[C@H]1Oc2c(NC(=O)Nc3ccc(F)cc3)cccc2C(=O)N([C@@H](C)CO)C[C@@H]1C	none (no result: MC4R antag cAMP, SMARCA2 act, MC4R ag barr)
C=CCn1c(SCC(=O)NC(=O)NCc2ccco2)nc2sc(C)c(C)c2c1=O	MC4R ag barr 11 (no result: F508del corr) | MC4R barr conf 10 | MOR-DOR barr ag inactive
Cc1ccccc1OCc1nc(-c2ccc(NC(=O)c3cccs3)cc2)no1	MC4R ag barr 16 (no result: F508del corr) | MC4R barr conf inactive | MOR-DOR barr ag inactive
CC(=O)N1CC(C)Oc2ccc(S(=O)(=O)NC(CC(=O)O)c3ccc(C)cc3C)cc21 (configuration not stated)	none
C/C(=N/NC(=O)c1cccs1)c1ccc(NC(=O)COc2ccc(Cl)cc2)cc1	MC4R ag barr 12.2 (no result: F508del corr) | MC4R barr conf 12.9 | MOR-DOR barr ag inactive
S=c1[nH]nc(-c2cc(-c3ccccc3)n[nH]2)n1/N=C/c1cccc2ccccc12	none (no result: F508del corr, MC4R antag cAMP, MC4R ag barr)
CCn1c(SCC(=O)Nc2ccc3c(c2)oc2ccccc23)nnc1-c1ccc(N)cc1	MC4R ag barr 15.1 (no result: F508del corr) | MC4R barr conf 15.9 | MOR-DOR barr ag 19.2
C[C@@H]1CN([C@H](C)CO)C(=O)c2cccc(N(C)C)c2O[C@@H]1CN(C)C(=O)Nc1cccc2ccccc12	none (no result: MC4R antag cAMP, SMARCA2 act, MC4R ag barr)
COc1nc(Cl)cn(-c2ccc(C)cc2)c1=O	none (no result: F508del corr)
Fc1cc(Br)ccc1Nc1nc2ccccc2n2nnnc12	MC4R ag barr 13.8 | MC4R barr conf 9.6 | MOR-DOR barr ag inactive
